Measured values collected from several papers.
Protocols differ between the studies behind these lines.
Target: Ribosomal protein S6 kinase beta-1 (RPS6KB1, Homo sapiens, UniProt P23443)

`CN([C@@H]1CCc2c(CC(=O)O)c3ccccc3n2C1)S(=O)(=O)c1ccc(F)cc1` has a remaining binding of 100% (cell-free assay, competition with immobilised ligand; 1 µM).
With `CCCS(=O)(=O)Nc1ccc(F)c(C(=O)c2c[nH]c3ncc(-c4ccc(Cl)cc4)cc23)c1F` the inhibition was < 10% (enzyme activity, inhibitor; 1 µM).
`C=CC(=O)Nc1cc(Nc2nccc(Nc3cc(Cl)c(F)cc3C(C)(C)O)n2)c(OC)cc1N1CC[C@@H](N(C)C)C1` gave an inhibition of -3% (enzyme activity, inhibitor; 1 µM).
For `CN(C)C1CCN(CC#Cc2nn(C3CCCC3)c3nc(NCc4ccccc4)ncc23)C1` (centres unmarked), the inhibition was 6% (enzyme activity, inhibitor, FRET; 0.1 µM).
`CNC(=O)c1cc(Oc2ccc(NC(=O)Nc3ccc(Cl)c(C(F)(F)F)c3)cc2)ccn1` gave a remaining signal of 91.4% (cell-free assay; 0.5 µM).
For `COc1cc(-c2cn(C3CCc4c(F)cccc4N(CC(F)(F)F)C3=O)nn2)ccc1-n1cnc(C)c1` (centres unmarked), the remaining binding was 100% (cell-free assay, competition with immobilised ligand; 1 µM).
For `CCN(CC)CCNC(=O)c1c(C)[nH]c(/C=C2\C(=O)Nc3ccc(F)cc32)c1C`, the inhibition was 90% (enzyme activity, inhibitor; 10 µM).
`C[C@H](c1cccc(C#N)c1)n1cc(Cl)cc(C(N)=O)c1=N` gave a remaining binding of 100% (cell-free assay, competition with immobilised ligand; 1 µM).
`Cn1cncc1C1=CN(c2ncnc3[nH]cnc23)CCS1` gave an inhibition of 14% (enzyme activity, inhibitor, radiometric; 50 nM).
For `C[C@@H]1CN(c2cc(-c3nn(C)c4ccc(OC5(C)CC5)cc34)ncn2)C[C@H](C)O1`, the remaining binding was 100% (cell-free assay, competition with immobilised ligand; 1 µM).
The inhibition of `COc1cc2ncnc(Nc3ccc(Oc4ccccc4)cc3C)c2cc1OC` is reported as -2% (enzyme activity, inhibitor; 1 µM).
With `N#Cc1ccc(Nc2ccc3[nH]c(=O)[nH]c3c2)c(Cl)c1` the remaining binding was 100% (cell-free assay, competition with immobilised ligand; 1 µM).
`Oc1cccc(-c2nc(N3CCOCC3)c3oc4ncccc4c3n2)c1` has a remaining signal of 106% (cell-free assay; 0.5 µM).
With `Cc1cc(NC(=O)c2cccc3cc(-c4cccc5[nH]nc(N)c45)ccc23)ccc1F` the activity vs control was 110% (enzyme activity, inhibitor; 0.1 µM).
For `COc1cccc(CNC(=O)c2nc3scc(COCc4ccc(C(=O)O)cc4)c3c(=O)[nH]2)c1`, the remaining binding was 96.1% (cell-free assay, competition with immobilised ligand; 1 µM).
`O=S(=O)(NCCNC/C=C/c1ccc(Br)cc1)c1cccc2cnccc12` has a remaining signal of 25.6% (cell-free assay; 0.5 µM).
`Cc1ccc(C(=O)NCc2ccsc2)cc1C#Cc1cn(C(C)C)c2ncnc(N)c12` has an activity vs control of 92% (enzyme activity, inhibitor; 1 µM).
`CNc1cccc2cc(C(=O)Nc3ccc(C(=O)O)cc3)c(=O)[nH]c12` gave an inhibition of 9% (enzyme activity, inhibitor; 10 µM).
For `O=C1Nc2ccc(Cl)cc2C1=Cc1cc(Cl)c(O)c(Cl)c1`, the remaining signal was 91% (cell-free assay; 0.5 µM).
`COc1cc(/C=C/C(=O)CC(=O)/C=C/c2ccc(O)c(OC)c2)ccc1O` gave an activity vs control of 46% (enzyme activity, inhibitor; 1 µM).
